Experiments:
insulin receptor (IR) = insulin receptor (IR) (Homo sapiens, UniProt P06213); assay: IR affinity relative to HI; assay type: binding
Human IR-A = Human IR-A (Homo sapiens, UniProt P06213); assay: Human IR-A binding, competition scintillation proximity assay; settings: n=3
Human IR-B = Human IR-B (Homo sapiens, UniProt P06213); assay: Human IR-B binding, competition scintillation proximity assay; settings: n=3
Human IGF-1R = Human IGF-1R (Homo sapiens, UniProt P08069); assay: Human IGF-1R binding, competition scintillation proximity assay; settings: HSA 0%, n=4
Human IGF-1R, sequence (P08069 31-736 limits assumed): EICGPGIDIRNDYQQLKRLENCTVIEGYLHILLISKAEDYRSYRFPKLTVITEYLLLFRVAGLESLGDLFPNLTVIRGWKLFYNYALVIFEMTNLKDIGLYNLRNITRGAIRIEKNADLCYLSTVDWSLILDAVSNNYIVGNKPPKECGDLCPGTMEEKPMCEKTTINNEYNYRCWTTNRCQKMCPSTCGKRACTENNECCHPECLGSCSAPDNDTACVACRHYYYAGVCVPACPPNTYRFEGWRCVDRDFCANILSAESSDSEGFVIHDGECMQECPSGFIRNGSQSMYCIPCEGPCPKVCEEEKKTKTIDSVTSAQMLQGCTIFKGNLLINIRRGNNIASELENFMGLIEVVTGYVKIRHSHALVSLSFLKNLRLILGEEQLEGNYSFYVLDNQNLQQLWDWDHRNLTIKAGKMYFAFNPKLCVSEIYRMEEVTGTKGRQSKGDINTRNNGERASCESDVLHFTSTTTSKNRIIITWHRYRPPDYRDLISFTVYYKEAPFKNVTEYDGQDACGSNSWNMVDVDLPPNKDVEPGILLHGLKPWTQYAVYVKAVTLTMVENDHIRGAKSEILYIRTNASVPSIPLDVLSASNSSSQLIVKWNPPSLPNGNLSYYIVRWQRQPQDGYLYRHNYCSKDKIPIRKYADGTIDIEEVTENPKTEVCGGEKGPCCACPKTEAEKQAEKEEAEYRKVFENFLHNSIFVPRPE
Human IGF-1R, sequence (P08069 741-1367 partner limits assumed): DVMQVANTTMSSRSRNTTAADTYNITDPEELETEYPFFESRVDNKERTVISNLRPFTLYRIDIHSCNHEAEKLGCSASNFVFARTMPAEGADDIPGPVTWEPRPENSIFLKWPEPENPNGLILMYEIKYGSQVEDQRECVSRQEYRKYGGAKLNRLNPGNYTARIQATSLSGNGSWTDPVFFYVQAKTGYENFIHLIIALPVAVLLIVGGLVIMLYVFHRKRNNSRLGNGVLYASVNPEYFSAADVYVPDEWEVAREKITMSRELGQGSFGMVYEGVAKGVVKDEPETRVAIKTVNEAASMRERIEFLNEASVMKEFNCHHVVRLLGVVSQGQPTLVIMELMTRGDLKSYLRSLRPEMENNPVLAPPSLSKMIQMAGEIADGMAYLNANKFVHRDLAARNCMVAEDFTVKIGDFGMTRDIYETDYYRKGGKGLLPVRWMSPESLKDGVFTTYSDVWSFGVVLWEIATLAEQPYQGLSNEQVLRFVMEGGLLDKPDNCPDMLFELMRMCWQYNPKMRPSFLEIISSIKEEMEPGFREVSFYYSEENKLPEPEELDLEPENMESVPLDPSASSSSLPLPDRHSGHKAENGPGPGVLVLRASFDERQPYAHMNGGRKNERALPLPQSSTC

[1] = target: human insulin receptors (hIRs) (Homo sapiens, UniProt P06213); assay: IR phosphorylation in CHO-hIR cells; assay type: cell-based
[2] = tested on: extracellular-regulated kinase (ERK); assay: Phospho-ERK in CHO-hIR cells; assay type: cell-based, Chinese Hamster; settings: HSA 0.1%, n=3; for EC50: read-out: EC50 (nM) Mean (95% CI), Phospho-ERK in CHO-hIR cells
protein kinase B (AKT) = assay: Phospho-AKT in CHO-hIR cells; assay type: cell-based, Chinese Hamster; settings: read-out: EC50 (nM) Mean (95% CI), Phospho-AKT in CHO-hIR cells; HSA 0.1%, n=3
primary rat adipocytes = assay: Lipogenesis in rat adipocytes; assay type: cell-based; settings: HSA 0.1%, n=4
rat hepatocytes = assay: Glycogen accumulation in rat hepatocytes; assay type: cell-based; settings: for EC50: read-out: EC50 (nM) Mean (95% CI), Glycogen accumulation in rat hepatocytes, n=7, geometric mean
Procedure, shortened: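 Hepatocytes are isolated from rat by two-step collagenase perfusion. […] Determine cellular glycogen as glucose released after amyloglucosidase digestion.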

L6-hIR cells [3] = assay: Glycogen synthesis in rat L6-hIR cells; assay type: cell-based; settings: HSA 0.1%, n=4
Procedure, shortened: (§1)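 L6-hIR cells are a rat skeletal myoblast L6 line stably transfected with the A isoform of human IR. MCF-7 is a human mammary adenocarcinoma line.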

MCF-7 cells [4] = assay: Glycogen synthesis in human MCF-7 cells; assay type: cell-based; settings: HSA 0%, n=5
Procedure, shortened: as §1

L6-hIR cells [5] = assay: DNA synthesis; assay type: cell-based, rat; settings: HSA 0%, n=5
MCF-7 cells [6] = assay: DNA synthesis; assay type: cell-based, human; settings: HSA 0%, n=4
COLO-205 cells = assay: DNA synthesis; assay type: cell-based, human; settings: HSA 0%, n=3
HMEC cells = assay: DNA synthesis; assay type: cell-based, human; settings: HSA 0%, n=7
[7] = Clinical pharmacology trial: pharmacokinetics, total serum insulin icodec; assay type: in vivo, human
Procedure, shortened: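 Randomized, double-blind, double-dummy, active-controlled, multiple-dose escalation trial in adults aged 18–64 with type 2 diabetes on insulin (HbA1c ≤9.0%). Participants received once-weekly s.c. thigh injections at 12, 20 or 24 nmol/kg (one dose per cohort) for 5 weeks, at ~20:00. Total serum test compound (free plus albumin-bound) was measured by a specific assay at prespecified times, from predose to 36 days after the last dose.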

[8] = tested on: individuals with type 2 diabetes; assay: Clinical pharmacology trial: safety assessments; assay type: in vivo, human
Procedure, shortened: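 Dose-escalation trial in type 2 diabetes. Three sequential cohorts received once-weekly s.c. thigh injections at 12, 20 or 24 nmol/kg with once-daily placebo for 5 weeks. Safety covered adverse events, hypoglycemic episodes, injection site reactions, vital signs, physical examination, clinical laboratory tests and ECG. An internal safety group reviewed blinded interim data before each escalation.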

B16H: individual amino acid substitution TyrB16His in human insulin
IR affinity relative to HI (insulin receptor (IR); relative to HI): 22%

insulin icodec
IC50 (%) Insulin icodec relative to human insulin Mean (95% CI), Human IR-A binding (Human IR-A; HSA 0%): 0.50%
IC50 (%) Insulin icodec relative to human insulin Mean (95% CI), Human IR-A binding (Human IR-A; HSA 1.5%): 0.03%
IC50 (%) Insulin icodec relative to human insulin Mean (95% CI), Human IR-B binding (Human IR-B; HSA 0%): 0.78%
IC50 (%) Insulin icodec relative to human insulin Mean (95% CI), Human IR-B binding (Human IR-B; HSA 1.5%): 0.03%
IC50 (%) Insulin icodec relative to human insulin Mean (95% CI), Human IGF-1R binding (Human IGF-1R): 0.14%
agonism at IRs (activation of IRs and downstream AKT and ERK) ([1]; CHO-hIR cells, 0.1% HSA, in a similar manner as HI): full agonist
EC50 (%) Insulin icodec relative to human insulin Mean (95% CI), IR phosphorylation in CHO-hIR cells ([1]; HSA 0.1%, n=3): 0.21%
EC50 (%) Insulin icodec relative to human insulin Mean (95% CI), Phospho-ERK in CHO-hIR cells [2]: 0.39%
EC50 [2]: 271 nM
EC50 (protein kinase B (AKT)): 245 nM
EC50 (%) Insulin icodec relative to human insulin Mean (95% CI), Lipogenesis in rat adipocytes (primary rat adipocytes): 0.029%
EC50 (%) Insulin icodec relative to human insulin Mean (95% CI), Glycogen accumulation in rat hepatocytes (rat hepatocytes; HSA 0%, n=7): 4.3%
EC50 (%) Insulin icodec relative to human insulin Mean (95% CI), Glycogen accumulation in rat hepatocytes (rat hepatocytes; HSA 0.1%, n=8): 0.24%
EC50 (rat hepatocytes; HSA 0%): 6.4 nM
EC50 (%) Insulin icodec relative to human insulin Mean (95% CI), Glycogen synthesis in rat L6-hIR cells (L6-hIR cells [3]): 0.52%
EC50 (%) Insulin icodec relative to human insulin Mean (95% CI), Glycogen synthesis in human MCF-7 cells (MCF-7 cells [4]): 0.26%
EC50 (%) Insulin icodec relative to human insulin Mean (95% CI), DNA synthesis in rat L6-hIR cells (L6-hIR cells [5]): 0.6%
EC50 (%) Insulin icodec relative to human insulin Mean (95% CI), DNA synthesis in human MCF-7 cells (MCF-7 cells [6]): 0.5%
EC50 (%) Insulin icodec relative to human insulin Mean (95% CI), DNA synthesis in human COLO-205 cells (COLO-205 cells): 2.0%
EC50 (%) Insulin icodec relative to human insulin Mean (95% CI), DNA synthesis in human HMEC cells (HMEC cells): 0.2%
time to maximum concentration (median tmax) ([7]; type 2 diabetes, once-weekly s.c. dosing): 16 h
maximum serum concentration at steady state ([7]; week 5 of once-weekly dosing): < 500 nmol/L
adverse events, number of events ([8]; 12 nmol/kg once weekly, n=13): 33 events
adverse events, number of individuals with events ([8]; 12 nmol/kg once weekly, n=13): 13 individuals
adverse events, number of events ([8]; 20 nmol/kg once weekly, n=13): 19 events
adverse events, number of individuals with events ([8]; 20 nmol/kg once weekly, n=13): 9 individuals
adverse events, number of events ([8]; 24 nmol/kg once weekly, n=12): 23 events
adverse events, number of individuals with events ([8]; 24 nmol/kg once weekly, n=12): 9 individuals
serious or severe adverse events, severe hypoglycemic episodes, injection site reactions or clinically significant findings in vital signs, physical examination, clinical laboratory assessments or ECG ([8]; 12, 20, 24 nmol/kg once weekly for 5 weeks): No serious or severe adverse events
tolerability ([8]; 12, 20, 24 nmol/kg once weekly for 5 weeks, type 2 diabetes): well tolerated

human insulin [reference compound]
EC50 [2]: 1.02 nM
EC50 (protein kinase B (AKT)): 0.15 nM
EC50 (rat hepatocytes; HSA 0%): 0.28 nM

desB30: human insulin with the threonine in position B30 deleted
influence on the IR affinity (insulin receptor (IR); deletion of threonine in position B30 of HI): no influence

— article PMC8378355 (BMJ Open Diabetes Research & Care, 2021)
